Beta apoptosis: beta cell apoptosis inhibition | INS-1E cytokine-induced death, ATP luminescence, 48 h; percent of positive-control rescue, neutral wells zero | protection from apoptosis, % (test concentration not listed) | 0.8% of 300,000 active;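 active means Every replicate reaches about 75%, or at least half do and their mean reaches it too, limit read from the data; inconclusive means At least half of replicates reach the limit but their mean does not; inactive means Under half of replicates reach the limit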;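 further: higher means more ATP so stronger rescue from cytokine killing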
CSC inhib: cancer stem cell inhibition. cancer stem cell-like cells viability, luminescence. inhibition, % at 7.5 µM. 1.1% of 300,000 active; in the data active means inhibition above about 75%; inconclusive means no clear call, values can overlap the other calls; tested in HMLE shEcad cells
Calb FLC: C. albicans growth modulation with fluconazole | C. albicans CaCi-2 (fluconazole-resistant clinical isolate) + fluconazole, Alamar Blue growth, 48 h | growth inhibition, % (concentration not given with the values) | 0.57% of 300,000 active;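 active means growth inhibition above about 58% in most replicates, limit read from the data, passing the limit was not always enough; inconclusive means exactly half the replicates above a set limit; inactive means most replicates below a set limit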;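 further: all wells also contain fluconazole at 8 µg/ml as a sub-toxic cotreatment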
SKKanGAS inh: SKKanGAS growth inhibition | S. pyogenes SKKanGAS, kanamycin growth, BacTiter-Glo, 6 h | inhibition, % at 7.5 µM | 1.3% of 300,000 active;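 active means mean replicate score, as percent of positive control median, at least 50; inconclusive means mean below 50 but one replicate at or above 50; inactive means mean and every replicate below 50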;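 further: strain carries kanamycin resistance gene driven by streptokinase promoter and grows in 40 µg/ml kanamycin; loss of luminescence reflects streptokinase promoter inhibition or plain growth inhibition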
Mdm2-MdmX inh: human Mdm2/MdmX binding inhibition | O15151+Q00987 | SaOS-2 split-luciferase Mdm2/MdmX complementation, luminescence | inhibition, % at 8 µM | 3% of 330,000 active | AID 485346;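 active means inhibition of at least 50% at 8 µM in the primary screen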
Target sequence (O15151 whole entry, looked up): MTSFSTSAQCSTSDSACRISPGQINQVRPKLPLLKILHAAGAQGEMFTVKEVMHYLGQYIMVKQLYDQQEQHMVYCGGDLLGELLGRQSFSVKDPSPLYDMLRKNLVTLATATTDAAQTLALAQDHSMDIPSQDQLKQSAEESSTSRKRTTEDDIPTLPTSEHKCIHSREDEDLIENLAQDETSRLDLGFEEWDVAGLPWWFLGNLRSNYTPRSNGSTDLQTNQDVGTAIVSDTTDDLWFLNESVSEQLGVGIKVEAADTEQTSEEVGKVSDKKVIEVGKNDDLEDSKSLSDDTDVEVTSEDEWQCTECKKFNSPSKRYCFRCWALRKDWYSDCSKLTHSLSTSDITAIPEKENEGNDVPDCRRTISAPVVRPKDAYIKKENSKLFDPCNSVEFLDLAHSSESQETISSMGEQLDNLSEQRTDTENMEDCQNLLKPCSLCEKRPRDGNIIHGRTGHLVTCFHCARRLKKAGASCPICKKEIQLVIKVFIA
Target sequence (Q00987 whole entry, looked up): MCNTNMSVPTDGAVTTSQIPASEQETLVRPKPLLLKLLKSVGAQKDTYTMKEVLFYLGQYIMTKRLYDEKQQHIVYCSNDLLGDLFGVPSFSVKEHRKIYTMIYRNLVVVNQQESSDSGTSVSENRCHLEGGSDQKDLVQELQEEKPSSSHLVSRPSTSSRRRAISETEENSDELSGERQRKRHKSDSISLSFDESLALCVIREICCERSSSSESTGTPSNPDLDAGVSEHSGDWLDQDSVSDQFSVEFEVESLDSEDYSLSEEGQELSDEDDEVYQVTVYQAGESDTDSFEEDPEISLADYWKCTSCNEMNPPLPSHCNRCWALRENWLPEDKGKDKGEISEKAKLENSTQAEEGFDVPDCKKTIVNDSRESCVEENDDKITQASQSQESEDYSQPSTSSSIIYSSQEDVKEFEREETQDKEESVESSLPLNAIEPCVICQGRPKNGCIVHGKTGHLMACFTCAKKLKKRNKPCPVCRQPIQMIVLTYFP
T cruzi repl: T. cruzi replication inhibition. AID 1885. 1.4% of 300,000 active. T. cruzi beta-gal in NIH3T3, luminescence, 90 h. inhibition, % (concentration not given with the values);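 active means mean inhibition across valid replicates above about 55%, limit read from the data; inconclusive means mean below that limit but half or more replicates reach it; inactive means mean below it, under half of replicates reach it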;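 further: signal also drops with host cell toxicity which is not excluded here; higher percent means less beta-gal luminescence so fewer parasites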
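Assay system: NIH/3T3 fibroblasts plus reporter T. cruzi. Amount: NIH/3T3 cells, 5,000 per well. Buffer or medium: DMEM, 2% fetal bovine serum. Doses: compound pinned at 50 nL/well, DMSO. Schedule: ≥90 h infection period, 3 h prior cell attachment. Signal: luminescent β-galactosidase signal after 60 min lysis. Read-out: parasite load inhibition, %.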
Mdm2 MdmX conf: human Mdm2/MdmX binding inhibition, confirmed | shares compounds with Mdm2-MdmX inh | luminescent assay | inhibition, % at 8 µM | 55% of 10,000 active; in the data active means inhibition above about 40%
Full FLuc ctr: counter-screen for Mdm2/MdmX inhibitors: full-length luciferase; 77% of 6,200 active; shares compounds with Mdm2-MdmX inh; inhibition, % at 8 µM; SaOS-2 full-length luciferase counterscreen, luminescence;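 active means mean inhibition at 8 µM reaching about 37%, which flags the compound as non-specific, limit read from the data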;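 further: p53-null SaOS-2 cells with luciferase driven by a doxycycline-inducible promoter; compound on cells about two nights before reading with doxycycline added after day one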
Each line names hits and unclear results; the compound was inactive in the other large screens (follow-up assays come after a bar, where shown). A selection: hits, their analogues and other compounds. The true share with any hit is near 5.7%.

O=C(Nc1cccnc1Cl)c1cc(-c2ccc(Cl)cc2)on1	Mdm2-MdmX inh 54 | Mdm2 MdmX conf inactive
CCCCn1c(-c2ccc(C(C)(C)C)cc2)nc2cc3[nH]c(=O)c(C(C)C)nc3cc21	Mdm2-MdmX inh 63.7 | Mdm2 MdmX conf inactive
O=C(Nc1ccc(S(=O)(=O)N2CCOCC2)cc1)c1ccccc1Br	none (no result: Beta apoptosis)
Cc1ccc2c(=O)n3c(nc2c1)C(Cc1ccccc1)NC(=O)c1cc(Cl)ccc1-3 (configuration not stated)	none (no result: CSC inhib, Calb FLC, SKKanGAS inh, T cruzi repl)
C[C@H](CO)N1C[C@H](C)[C@@H](CN(C)C(=O)Nc2ccc3c(c2)OCO3)Oc2ccc(NS(=O)(=O)c3ccccc3)cc2C1=O	none (no result: Calb FLC, SKKanGAS inh, T cruzi repl)
Cc1ccc(C(=O)Nc2ccccc2N2CCCC2)s1	none (no result: CSC inhib, Calb FLC, SKKanGAS inh, T cruzi repl)
Cc1ccc2nc(COC(=O)c3cnccn3)cc(=O)n2c1	none (no result: Calb FLC, SKKanGAS inh, T cruzi repl)
O=C(NNC(=O)C12CC3CC(CC(C3)C1)C2)c1ccccc1F	none
O=C(CCl)Nc1cc(S(=O)(=O)N2CCCCCC2)ccc1Cl	Mdm2-MdmX inh 92 | Mdm2 MdmX conf inactive | Full FLuc ctr 50
Cc1ccc(-c2ccc(SCC(=O)c3ccccc3)nn2)cc1	none
CCC1Nc2ncnc(N3CCc4ccccc4C3)c2N(Cc2ccc(Cl)cc2)C1=O (configuration not stated)	none (no result: CSC inhib, Calb FLC, SKKanGAS inh, T cruzi repl)
COc1cc(OC)c(C(=O)OCC(=O)c2ccc3c(c2)NC(=O)CO3)cc1OC	none (no result: Calb FLC, SKKanGAS inh, T cruzi repl)
Cn1c(=O)n(C)c2cc(NC(=O)c3cc4ccccc4o3)ccc21	Mdm2-MdmX inh 51 | Mdm2 MdmX conf inactive
Cc1ccc([N+](=O)[O-])cc1S(=O)(=O)Nc1cccc(S(=O)(=O)Nc2ccccc2C(=O)O)c1	none (no result: Calb FLC, SKKanGAS inh, T cruzi repl)
COC(=O)c1cn(C(=O)c2ccc(C)cc2C)c2ccccc12	SKKanGAS inh inconclusive, Mdm2-MdmX inh 61 | Mdm2 MdmX conf 53 | Full FLuc ctr 56
O=C(COc1ccc([N+](=O)[O-])cc1)Nc1nc(-c2ccccn2)cs1	SKKanGAS inh 57, Mdm2-MdmX inh 76, T cruzi repl 61 (no result: Beta apoptosis) | Mdm2 MdmX conf 81 | Full FLuc ctr inactive
Cc1ccc2nc3c(c(Nc4cccc(O)c4)c2c1)CCC3	Mdm2-MdmX inh 60 | Mdm2 MdmX conf inactive
CCn1c(SCc2ccc(OC)c(F)c2)nc2ccccc2c1=O	none (no result: CSC inhib)
O=C1C(Cc2ccccc2)Nc2ncnc(N3CCc4ccccc4C3)c2N1Cc1ccc(Cl)cc1 (configuration not stated)	Mdm2-MdmX inh 56.0 | Mdm2 MdmX conf 49.1 | Full FLuc ctr 57.3
N#C/C(=C(/O)c1ccc(Br)s1)c1nc2ccccc2[nH]1	none
CN1CCC(NC(=O)c2cc(-c3cccc(Br)c3)nc3ccccc23)CC1	Mdm2-MdmX inh 66 | Mdm2 MdmX conf inactive | Full FLuc ctr 65
C/C(=N\NC(=O)C1(C)CC1(Br)Br)c1cccc(NC(=O)c2ccc(C)o2)c1 (configuration not stated)	Mdm2-MdmX inh 61.3 (no result: Beta apoptosis) | Mdm2 MdmX conf inactive
CC(C)Nc1nc(NC(C)C)nc(N(C)C(N)=O)n1	none
O=C(COc1cc2oc(=O)c3c(c2cc1Cl)CCC3)Nc1ccc(CN2CCOCC2)cc1	Mdm2-MdmX inh 52 | Mdm2 MdmX conf inactive
CC1CCN(C(=O)CCc2ccc(Oc3cc([N+](=O)[O-])cc([N+](=O)[O-])c3)cc2)CC1	none
CN1CCN(CCOC2Cc3ccccc3Sc3ccc(Cl)cc32)CC1 (configuration not stated)	Mdm2-MdmX inh 60 | Mdm2 MdmX conf inactive
C=CCn1c(O)c(N=NC(=S)Nc2cccc(C)c2)c2ccccc21	Calb FLC inconclusive, SKKanGAS inh 94, Mdm2-MdmX inh 61, T cruzi repl 59 | Mdm2 MdmX conf 55 | Full FLuc ctr inactive
Cc1nonc1NC(=O)CSc1nc(C23CC4CC(CC(C4)C2)C3)nc2ccccc12	Mdm2-MdmX inh 52.0 | Mdm2 MdmX conf inactive
Cc1ccc(/C=C2\SC(=S)N(CCCC(=O)Nc3ccccn3)C2=O)cc1	Mdm2-MdmX inh 68.9 | Mdm2 MdmX conf 68.3 | Full FLuc ctr 51.5
COc1cc(-c2nc(C(=O)NCC3CCCO3)cc3c2[nH]c2ccccc23)cc(OC)c1OC (configuration not stated)	Mdm2-MdmX inh 86 | Mdm2 MdmX conf 54 | Full FLuc ctr 56
COC(=O)C1=C(C)N(Cc2ccccc2)C(=NCCc2c[nH]c3ccccc23)N[C@H]1c1ccccc1	Mdm2-MdmX inh 55.4 (no result: Calb FLC, SKKanGAS inh, T cruzi repl) | Mdm2 MdmX conf inactive
O=C(OCc1nnc(-c2ccccc2)o1)C1CC(=O)N(CCc2ccccc2)C1 (configuration not stated)	none (no result: Calb FLC, SKKanGAS inh, T cruzi repl)
CCCCn1c(-c2nonc2N)nc2ccccc21	Mdm2-MdmX inh 61.2 | Mdm2 MdmX conf 45.0 | Full FLuc ctr 50.2
CCN(CC)CCNC(=O)c1cn(-c2ccccc2)nc1-c1cccs1	none
N#Cc1ccc(C#Cc2ccc3oc4ccccc4c(=O)c3c2)cc1	Mdm2-MdmX inh 67 (no result: Calb FLC, SKKanGAS inh, T cruzi repl) | Mdm2 MdmX conf inactive
CCOC(=O)CSc1nc2sc3c(c2c(=O)n1-c1ccc(C)cc1)CCN(C)C3	none
Cc1cccc(NC2=Nc3ccccc3N3C2=Nc2c(c(C)nn2-c2ccccc2)C3c2ccc(O)c(O)c2)c1 (configuration not stated)	CSC inhib 100.3, SKKanGAS inh 98.5, Mdm2-MdmX inh 77.9 | Mdm2 MdmX conf inactive | Full FLuc ctr 50.0
CC(=O)Nc1sc(C)c(C)c1C(=O)OCC(=O)N(CC(C)C)c1c(N)n(Cc2ccccc2)c(=O)[nH]c1=O	CSC inhib 81, Mdm2-MdmX inh 100 (no result: Calb FLC) | Mdm2 MdmX conf inactive
CCOC(=O)c1cccc(NC(=O)c2ccc(NC(=O)c3ccco3)cc2)c1	Mdm2-MdmX inh 73.0 | Mdm2 MdmX conf inactive
Cc1cc(OCC(=O)NNC(=O)c2cccnc2)cc(C)c1Cl	none (no result: SKKanGAS inh, T cruzi repl)
CN(CC(=O)Nc1c(Cl)cccc1Cl)C(=O)c1cc2ccccc2cc1O	none
COc1ccc(OC)c(NC(=O)COC(=O)[C@H](Cc2ccccc2)NC(=O)c2ccco2)c1	none (no result: Calb FLC, SKKanGAS inh, T cruzi repl)
O=C1CC(=C(c2ccccc2)c2ccccc2)C(=O)N1CCCCN1CCN(c2cccc(Cl)c2)CC1	CSC inhib 113, Calb FLC inconclusive, Mdm2-MdmX inh 60 | Mdm2 MdmX conf inactive
Cc1ncc(CO)c2c1Oc1nc(-c3ccccc3)nc(SCC(=O)N3CCCCC3)c1C2	Mdm2-MdmX inh 63 | Mdm2 MdmX conf inactive | Full FLuc ctr 53
O=C(O)c1cc(N/N=C/c2c(O)ccc3ccccc23)ccc1Cl	none

Assay outcomes deposited in PubChem by several laboratories.
